High-throughput results from PubChem BioAssay.
Rows were chosen to be rich in hits. Some 1.8% of all compounds tested hit in one or more screens of this group.
SIAE primary = inhibitors of human sialic acid acetylesterase SIAE; Q9HAT2; SIAE FP-Rh probe binding, fluorescence polarization; inhibition, % at 9.66 µM; 370,000 tested, 0.69% active; AID 1053197;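 active = inhibition above a cutoff: mean of compounds within the control limits plus 3 SD of those, cut at about 17% in these data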;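 also: 0% = plate median of compound wells and 100% = probe without SIAE protein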
TCR-CD3 inh = inhibitors of human TCR-CD3 interaction | TAMRA-labeled TCR probe fluorescence, biochemical | inhibition, % at 9.4 µM | 360,000 tested, 0.37% active | AID 651800; in the data active = inhibition above about 19%;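 also: recombinant mutant TCR 2C K166C tagged with TAMRA read by polarization; 0% = receptor in buffer alone and 100% = receptor with positive control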
Fam108B inh = Fam108B inhibition, counter-screen for RBBP9 inhibitors. inhibition, % at 9.51 µM. AID 1947. recombinant Fam108B, FP-Rh probe fluorescence polarization. 300,000 tested, 0.33% active;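 active = inhibition above the screen mean inhibition plus 3 SD, computed separately per campaign, cut at about 18% in these data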;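 also: inhibitors lower polarization as less probe binds the enzyme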
ABHD4 inh = ABHD4 (mouse) inhibition, primary FP screen | Q8VD66 | purified mABHD4, FP-Rh probe fluorescence polarization | inhibition, % at 8.92 µM | 370,000 tested, 0.54% active;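 active = inhibition exceeding the mean over every tested compound plus 3 SD, cut at about 30% in these data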;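 also: 0% = plate median of compound wells and 100% = S159A mutant with DMSO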
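Assay system: wild-type mouse ABHD4 protein; compound: single nominal dose of 8.92 µM, 0.89% DMSO final; schedule: 45 min + 60 min at 25 °C; measured by: FP readout, ex 525 nm / em 598 nm; evaluation: % inhibition of FP-Rh probe binding versus controls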
HTRA1 inhibitor = inhibitors of human serine peptidase HTRA1 | recombinant HTRA1, FP-rhodamine activity-based probe, fluorescence polarization | inhibition, % at 5.96 µM | 340,000 tested, 0.5% active; in the data active = inhibition above about 36%;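 also: 0% = enzyme with DMSO and 100% = wells lacking enzyme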
Target sequence (Q92743 whole entry, looked up): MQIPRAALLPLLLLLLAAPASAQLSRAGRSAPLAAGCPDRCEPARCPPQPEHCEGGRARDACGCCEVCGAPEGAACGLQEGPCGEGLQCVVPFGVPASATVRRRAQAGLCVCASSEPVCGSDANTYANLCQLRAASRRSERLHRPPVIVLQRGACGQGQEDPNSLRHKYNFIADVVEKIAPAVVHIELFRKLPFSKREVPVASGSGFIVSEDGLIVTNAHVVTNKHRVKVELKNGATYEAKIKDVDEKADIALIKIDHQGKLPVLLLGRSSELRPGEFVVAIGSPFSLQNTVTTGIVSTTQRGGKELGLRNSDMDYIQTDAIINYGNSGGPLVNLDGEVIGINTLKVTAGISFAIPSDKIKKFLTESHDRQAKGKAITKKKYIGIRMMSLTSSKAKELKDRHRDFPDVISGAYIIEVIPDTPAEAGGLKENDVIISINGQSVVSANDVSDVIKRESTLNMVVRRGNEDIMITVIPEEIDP
PME-1 primary = PME-1 (human) inhibition. Q9Y570. recombinant PME-1, FP-Rh probe fluorescence polarization. inhibition, % at 5.9 µM. 320,000 tested, 0.53% active. AID 2130;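 active = inhibition above the campaign mean of all compounds plus 3 SD, cut at about 26% in these data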;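 also: competitive labeling of PME-1 active site by serine hydrolase directed probe; 0% = PME-1 with DMSO and 100% = wells lacking PME-1 enzyme; inhibitors block probe labeling so polarization falls and inhibition rises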
ABHD4 confirm = ABHD4 (mouse) inhibition, FP confirmation | shares compounds with ABHD4 inh | purified mABHD4, FP-Rh probe fluorescence polarization | inhibition, % at 8.92 µM | 1,800 tested, 55% active | AID 720658;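 active = mean inhibition across replicates above the hit cutoff set in the primary screen, cut at about 30% in these data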;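 also: 0% = wild-type ABHD4 with DMSO and 100% = catalytically dead S159A mutant with DMSO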
Starred values were filed as active, the others as inactive; / = no result shown; + = active, no number.

SMILES | SIAE primary | TCR-CD3 inh | Fam108B inh | ABHD4 inh | HTRA1 inhibitor | PME-1 primary | ABHD4 confirm
O=[N+]([O-])c1cccc2ccc(/C=C/c3ccc(Cl)cc3)nc12 | -5 | -5 | 3 | -12 | -33 | -6 | /
NC(=S)NN=Cc1nccc2c(N)cccc12 | 6 | 4 | / | 36* | 16 | / | 44*
Nc1c(Br)cc2c([nH]c(=O)c3ccccc32)c1Br | 8 | -8 | / | 42* | 20 | / | 37*
O=[N+]([O-])c1ccc(NN=Cc2ccc(O)cc2)nc1 | 9 | -9 | / | 9 | 3 | / | /
CCCCn1c(N)c(N(CC(C)C)C(=O)C2CCCO2)c(=O)[nH]c1=O (configuration not stated) | 0 | 6 | 2 | 32* | 3 | -6 | -4
CCOc1cc(/C=C2/C(=O)NN(c3cccc(Cl)c3)C2=O)ccc1O | 6 | -5 | 3 | 36* | -4 | 5 | 38*
NS(=O)(=O)c1cccc2c1c([N+](=O)[O-])cc1nc(O)c(O)nc12 | 0 | 8 | 0 | 31* | 2 | -1 | 11
CC1=NN(Cc2ccccc2)C(=O)C1C(c1ccc(Cl)cc1)C(C#N)C#N (configuration not stated) | 8 | -8 | 8 | 83* | 33 | -4 | 29
COc1cccc(/C=C2/C(=O)NN(c3ccc(C)c(C)c3)C2=O)c1 | 11 | 5 | 1 | 35* | 3 | 1 | 13
Cc1cc([N+](=O)[O-])ccc1N=Nc1c(N)[nH]n(-c2ccccc2)c1=O | 9 | 8 | 4 | 30* | 3 | 0 | 41*
Nc1[nH]n(-c2ccccc2)c(=O)c1N=Nc1ccc2c(c1)OCCO2 | 9 | 6 | 11 | 30* | 28 | 43* | 28
O=C(C=Cc1ccco1)c1ccc([N+](=O)[O-])cc1 | 10 | 5 | / | 37* | 2 | / | 5
O=C(COc1ccccc1)Nc1nc2cc3c(cc2s1)OCO3 | -9 | 5 | 0 | 36* | -3 | -25 | 40*
Cc1cccc(-c2cccc3c4c([nH]c23)[C@@H]2C[C@H](N(C)C(=O)NC3CCCCC3)[C@H]([C@H](C)O)CN2CC4)c1 | -3 | / | / | 5 | / | / | /
CCCCNS(=O)(=O)/C=C/c1ccc(F)cc1CNC(=O)OC(C)(C)C | 3 | / | / | -3 | / | / | /
Cc1ccccc1CN1CCCCC(NC(=O)c2ccc(-c3ccccc3)cc2)C1=O (configuration not stated) | -7 | / | / | -13 | / | / | /
CC1(C(=O)NS(=O)(=O)c2ccc(Br)cc2)CCN1C(=O)Cc1ccsc1 (configuration not stated) | -5 | 4 | / | 6 | / | / | /
COC(=O)C1=C(N)Oc2cc(N(C)C)ccc2C1c1ccccc1OC (configuration not stated) | 5 | -9 | -7 | 47* | 4 | -3 | -20
CC(CCc1ccc(O)cc1)NCCc1ccc(O)c(O)c1 (configuration not stated) | 8 | -9 | 1 | 33* | 32 | -2 | 15
Cc1ccc2nc(CSc3nc(C)cc(C)c3C#N)[nH]c2c1 | 3 | 5 | 7 | 44* | -4 | 10 | 15
Cc1cc(C2C(C#N)=C(N)OC3=C2C(=O)CCC3)c(C)s1 (configuration not stated) | 7 | 2 | 6 | -4 | 0 | 0 | /
O=C(CN1C(=O)S/C(=C\c2ccccn2)C1=O)Nc1ccccc1 | -12 | 4 | / | -3 | -5 | / | /
O=C(O)c1[nH]c2ccccc2c1C(c1cc(Br)ccc1O)c1c(C(=O)O)[nH]c2ccccc12 | 4 | 9 | 7 | 43* | 1 | -1 | 47*
Cc1ccccc1NC(=O)Cc1nc(COC(=O)c2cccc([N+](=O)[O-])c2)cs1 | 6 | 8 | 7 | 54* | -7 | 2 | 42*
CC(=O)NC(C)c1cc(Cl)c2ccccc2c1O (configuration not stated) | 6 | 2 | / | 0 | -1 | 8 | /
SMILES | SIAE primary | TCR-CD3 inh | Fam108B inh | ABHD4 inh | HTRA1 inhibitor | PME-1 primary | ABHD4 confirm
Cc1[nH][nH]c(=O)c1C(c1cc(Br)ccc1O)c1c(C)[nH][nH]c1=O | 6 | 0 | 3 | 8 | 2 | 0 | /
CCN(CC)c1ccc(/C=N/Nc2nc3ccccc3[nH]2)cc1 | 17 | 0 | / | 30* | 35 | / | 47*
O=C(/C=C/c1ccc(-c2ccccc2[N+](=O)[O-])o1)c1ccc(Br)cc1 | 7 | -1 | -1 | 21 | -26 | -3 | /
CCCCN(C)C1=Nc2cccc3cccc1c23 | 1 | 0 | 3 | 2 | 1 | 4 | /
COC(=O)[C@]12C[C@H](CC(=O)NCc3ccc(C)o3)C(=O)N(Cc3ccccc3)C1=C[C@H](C(C)(C)C)O[C@@H]2C | -6 | -2 | / | -9 | / | / | /
O=c1oc2ccccc2nc1/C=C(O)/C=C\c1ccccc1 | 4 | 3 | -5 | 33* | 9 | 3 | 9
O=c1c2cc3c(=O)n(-c4ccccc4O)c(=O)c3cc2c(=O)n1-c1ccccc1O | 7 | 6 | 1 | 30* | 20 | 0 | 2
O=C(CNc1cccc2ccccc12)N/N=C/C(Br)=C/c1ccccc1 | 7 | 3 | 8 | 32* | 22 | 27* | 3
O=C(CCCN1CCN(c2ccccc2)CC1)c1ccc(F)cc1 | -5 | -22 | / | -8 | 7 | / | /
CCCCNC(=O)NCCCN1CCN(c2ccc(F)cc2)CC1 | 2 | / | / | 7 | / | / | /
O=C(CN1C(=O)C2CCCCN2C(=O)c2ccccc21)N1CCCC1 (configuration not stated) | -3 | / | / | -3 | / | / | /
C[C@@H]1CN([C@@H](C)CO)C(=O)c2cc(-c3cccnc3)cnc2O[C@H]1CN(C)C(=O)c1cccc(F)c1 | -5 | -1 | / | 4 | -5 | / | /
O=C(O)CSc1c(-c2ccccc2)c2cc(Cl)ccc2[nH]c1=O | 0 | 7 | -7 | -2 | 0 | 0 | /
COC(=O)[C@H](C(C)C)N1Cc2nnn(Cc3ccc(C)cc3)c2-c2ccccc2S1(=O)=O | -1 | / | / | 2 | / | / | /
Cn1c2ccccc2c2cc(/C=N/NC(=O)c3cc(O)cc(O)c3)ccc21 | -22 | 12 | 8 | -30 | -41 | 12 | /
O=C(O)c1ccc(NS(=O)(=O)c2ccc3c(c2)C2C=CCC2C(c2ccccc2F)N3)cc1 (configuration not stated) | 6 | -1 | / | 42* | 22 | / | 26
